This note sets out measurements from ChEMBL document CHEMBL4627404, “Design, Synthesis, and Activity Study of Water-Soluble, Rapid-Release Propofol Prodrugs” (J Med Chem, 2020).

In general, ED50 refers to the dose at which the effect has come halfway, by size or by number of responders. By LD50 is commonly meant the dose at which mortality reaches 50%. Read a high LD50 as a less toxic substance.

Data set [1] has as its system Mus musculus. In words: Anesthetic activity in iv dosed drug naive Kunming mouse assessed as loss of righting reflex. Type of data set: functional. In outline: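 Male KM mice (20-30 g), at least 20 drug-naïve animals per drug, given a tail-vein bolus over ~10 s. Anaesthesia scored as loss of righting reflex. ED50 found by the up-and-down method and analysed by Dixon–Mood to give the median effective dose with 95% CI.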

A short description of data set [2]: Stability in Kunming mouse plasma assessed as drug decomposition at 100 ug/ml incubated for 2 hrs by HPLC analysis. Type of data set: ADME, cell-free.
Data set [3] in a line: Stability in water at 10 mg/ml incubated for 4 hrs by HPLC analysis. The data set is classed as physicochemical. The conditions noted are these: buffer. In outline: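 Aqueous solutions (10 mg/ml) held at 30 °C for 4 h before the plasma hydrolysis studies, n=3.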
The nature of data set [4]: Stability in Kunming mouse plasma assessed as drug decomposition at 100 ug/ml incubated up to 120 mins by HPLC analysis. Type of data set: ADME, cell-free. The conditions noted are these: 2 h. In outline:
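Mouse blood was heparinised at sampling and centrifuged at 3500×g for 5 min at 4 °C to obtain plasma. A 10 mg/ml aqueous stock was diluted 1:100 into plasma, giving a final 100 μg/ml, and shaken at 37 °C for 2 h. The read-out was the percentage of propofol released, given as mean ± SD. Water stability (30 °C, 4 h, n=3) was checked beforehand.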

A short description of data set [5]: Toxicity in iv dosed drug naive Kunming mouse. Type of data set: organism-based. The conditions noted are these: in vivo. In outline:
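Male KM mice (20-30 g), at least 20 drug-naïve animals per drug, given a tail-vein bolus over ~10 s. LD50 found by the up-and-down method.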

A short description of data set [6]: Drug metabolism in iv dosed drug naive Kunming mouse assessed dose of propofol released from prodrugs dosed at 2 times anesthetic ED50. The data set is classed as ADME, organism-based. The conditions noted are these: in vivo. Put shortly:
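Propofol delivered at 2×ED50 is calculated as (MW propofol/MW prodrug)×(2×ED50) mg/kg from the tail-vein ED50 in KM mice.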

Data set [7] relates to Mus musculus. In words: Anesthetic activity in iv dosed drug naive Kunming mouse assessed as time from end of injection to appearance of loss of righting reflex dosed at 2 times anesthetic ED50. Type of data set: functional. In outline:
(§1)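 Ten drug-naïve male KM mice (20-30 g) per drug received 2×ED50 by tail-vein injection. Onset is timed from end of injection to appearance of LORR. Duration is timed from LORR appearance to its recovery. Survival is recorded over the 10 mice.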

Data set [8] can be described thus: Drug metabolism in Kunming mouse plasma assessed as propofol release at 100 ug/ml incubated up to 120 mins by HPLC analysis relative to control. Type of data set: ADME, cell-free. The conditions noted are these: 2 h.
The nature of data set [9]: Therapeutic index, ratio of LD50 for toxicity in iv dosed drug naive Kunming mouse to ED50 for anesthetic activity in iv dosed drug naive Kunming mouse assessed as loss of righting reflex. Type of data set: organism-based. Particulars: in vivo, read-out: Ratio LD50/ED50. In outline: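 TI = LD50/ED50. Both values come from tail-vein bolus (~10 s) dosing of male KM mice (20-30 g, at least 20 drug-naïve per drug) by the up-and-down method. The ED50 end point is loss of righting reflex.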

Data set [10] in a line: Solubility in water measured per 100 ml. Particulars: buffer. Type of data set: physicochemical.
Data set [11] in a line: Toxicity in iv dosed drug naive Kunming mouse assessed as mouse survival dosed at 2 times anesthetic ED50. Type of data set: organism-based. The conditions noted are these: in vivo. Put shortly:
as §1

Data set [12] can be described thus: Solubility in water. The data set is classed as physicochemical.

Molecules are shown by their SMILES. The source made the active and inactive calls. No cut-off for these calls is given here.

As for `CC(C)c1cccc(C(C)C)c1OC(=O)COC(C(=O)[O-])C(=O)[O-].[Na+].[Na+]`, the ED50 entry in [1] was “inactive”. Also, the Stability entry in [2] was “Stable”.

On to `CC(C)c1cccc(C(C)C)c1OC(=O)OC(C(=O)[O-])C(=O)[O-].[Na+].[Na+]`, for which the Stability entry in [3] and in data set [4] was “Stable” each time. Also, in [1], the ED50 entry was “inactive”.

In the case of `CC(C)c1cccc(C(C)C)c1OC(=O)OCC(=O)[O-].[Na+]`, in data set [3], the Stability result is “Stable”. The ED50 entry in data set [1] was “inactive”.

Consider `CC(C)c1cccc(C(C)C)c1OC(=O)COC(=O)CN1CCOCC1.Cl`, for which the LD50 in data set [5] was found to be 132 mg/kg. Besides, the values for the Drug metabolism in [6] and in data set [8] were 25.1 mg/kg and “Metabolite_Detected”, respectively. In addition, in data set [7], the Time was determined as 3.1 s. In addition, the ED50 in [1] turned out to be 28.1 mg/kg. Further, the selectivity ratio in data set [9] was 4.7. The compound further yielded a solubility in data set [10] of 76.33 g. The survival in data set [11] was found to be 100%.

Consider `CNCC(=O)OCC(=O)Oc1c(C(C)C)cccc1C(C)C.Cl`, for which the LD50 in [5] amounted to 60.8 mg/kg. In addition, the Drug metabolism in [6] was 30.7 mg/kg. In data set [7], the Time stood at 8 s. The ED50 in [1] came out at 29.6 mg/kg. Further, the selectivity ratio in data set [9] was 2. For the same compound, in data set [11], the survival was 60%.

With `CC(C)c1cccc(C(C)C)c1OC(=O)COC(=O)CN.Cl`, in data set [5], the LD50 was 89.2 mg/kg. Besides, the Drug metabolism in data set [6] was 37.1 mg/kg. Further, the Time in data set [7] is given as 9.1 s. Moreover, in data set [1], the ED50 came to 34.3 mg/kg. Moreover, in data set [9], the selectivity ratio was found to be 2.6. Also, in data set [11], the survival stood at 10%.

In turn, `CC(C)c1cccc(C(C)C)c1OC(=O)COC(=O)CC(=O)[O-].[Na+]` displayed an LD50 in data set [5] of 244 mg/kg. For the same compound, in [6], the Drug metabolism is 76 mg/kg. The Time in data set [7] is reported as 72.2 s. In [1], the ED50 was 75.9 mg/kg. Moreover, the selectivity ratio in data set [9] worked out at 3.2. For the same compound, the survival in [11] is 100%.

On to `CC(C)c1cccc(C(C)C)c1OC(=O)COC(=O)[C@H](C)N.Cl`, for which the LD50 in data set [5] amounted to 51.9 mg/kg. The Drug metabolism in [6] was found to be 21.2 mg/kg. Besides, in data set [7], the Time came out at 18.2 s. In addition, the median effective dose (ED50) in data set [1] turned out to be 20.5 mg/kg. Further, the selectivity ratio in [9] came to 2.5. For the same compound, the survival in data set [11] was determined as 50%.

In [5], `CC(C)c1cccc(C(C)C)c1OC(=O)COC(=O)CCC(=O)[O-].[Na+]` registered an LD50 of 205 mg/kg. Besides, the Drug metabolism in data set [6] is 75.7 mg/kg; in data set [8], “Metabolite_Detected”. In data set [7], the Time is reported as 25.5 s. Moreover, in data set [1], the ED50 is 73.1 mg/kg. For the same compound, the selectivity ratio in data set [9] came to 2.8. The survival in [11] worked out at 80%.

Turning to `CC(C)c1cccc(C(C)C)c1OC(=O)COC(=O)CN1CCCC1.Cl`, in [5], the LD50 amounted to 92.1 mg/kg. Also, in data set [6], the Drug metabolism amounted to 23.4 mg/kg. Besides, the Time in [7] was determined as 4 s. In addition, the ED50 in data set [1] is 25.2 mg/kg. In data set [9], the selectivity ratio amounted to 3.6. The solubility in data set [10] is 83.96 g. The survival in data set [11] amounted to 100%.

The compound `CC(C)c1cccc(C(C)C)c1O` [PROPOFOL] had an LD50 in data set [5] of 52.2 mg/kg. The Drug metabolism in data set [6] stood at 23.4 mg/kg. Besides, the Time in data set [7] is given as 1 s. Also, in data set [9], the selectivity ratio came out at 4.5. Further, the solubility in [10] is given as 1.53 ×10⁻² g. Also, the survival in data set [11] worked out at 100%.

On to `CC(C)c1cccc(C(C)C)c1OC(=O)CN1CCOCC1`, for which the LD50 in data set [5] was 75 mg/kg. The Drug metabolism in [6] came to 42.7 mg/kg. Moreover, in [7], the Time amounted to 12 s. In addition, the ED50 in data set [1] stood at 36.6 mg/kg. For the same compound, the selectivity ratio in [9] came out at 2.1. The survival in data set [11] stood at 30%.

In data set [5], `CC(C)c1cccc(C(C)C)c1OC(=O)COC(=O)CN(C)C.Cl` had an LD50 of 93.8 mg/kg. In addition, the Drug metabolism in data set [6] was found to be 40.1 mg/kg. Moreover, the Time in data set [7] is reported as 4.6 s. Moreover, in data set [1], the ED50 was found to be 40.2 mg/kg. Also, the selectivity ratio in data set [9] worked out at 2.3. Besides, the survival in [11] amounted to 40%.

As for `CC(C)c1cccc(C(C)C)c1OC(=O)COCC(=O)[O-].[Na+]`, the solubility in data set [12] was < 20 mg/mL. The Drug metabolism in data set [6] was 74 mg/kg. The Time in data set [7] is on record as 82.3 s. For the same compound, the ED50 in [1] was determined as 65.7 mg/kg. Also, the survival in data set [11] is 100%.

In turn, `CC(C)c1cccc(C(C)C)c1OC(=O)COC(=O)CN1CCN(C)CC1.Cl` yielded an LD50 in data set [5] of 91.6 mg/kg. Moreover, in [6], the Drug metabolism was determined as 34.8 mg/kg. For the same compound, in data set [7], the Time was 2.4 s. For the same compound, in data set [1], the ED50 came to 40.3 mg/kg. In addition, the selectivity ratio in data set [9] amounted to 2.3. The survival in data set [11] stood at 70%.

On to `CC(C)c1cccc(C(C)C)c1OC(=O)CSCC(=O)[O-].[Na+]`, for which the LD50 in [5] is 222 mg/kg. Further, the Drug metabolism in data set [6] is 203.6 mg/kg. Moreover, the Time in data set [7] was 20.2 s. Also, the ED50 in data set [1] is 190 mg/kg. In data set [2], the Stability result is given as “Stable”. Moreover, in data set [9], the selectivity ratio was determined as 1.2. The survival in data set [11] turned out to be 0%.

Compound `CC(C)c1cccc(C(C)C)c1OC(=O)COC(=O)C1CCCCN1.Cl` (stereo not given) showed an LD50 in data set [5] of 54.4 mg/kg. Further, the Drug metabolism in [6] was 19.3 mg/kg. In addition, in [7], the Time came to 10.6 s. Also, the ED50 in [1] was found to be 20.8 mg/kg. The selectivity ratio in [9] is 2.6. For the same compound, the survival in [11] is 20%.

In turn, `CC(C)c1cccc(C(C)C)c1OC(=O)COC(=O)C1COCCN1.Cl` (stereo not given) came in with an LD50 in [5] of 69.6 mg/kg. In addition, in [6], the Drug metabolism stood at 28.1 mg/kg. The Time in data set [7] came to 6.7 s. Also, the ED50 in data set [1] came out at 30.4 mg/kg. The selectivity ratio in [9] was 2.3. Besides, the survival in data set [11] is 60%.

Compound `CC(C)c1cccc(C(C)C)c1OCOP(=O)([O-])[O-].[Na+].[Na+]` [FOSPROPOFOL DISODIUM] registered an LD50 in [5] of 288 mg/kg. In data set [6], the Drug metabolism was 112.7 mg/kg. Besides, the Time in data set [7] is reported as 46.4 s. In addition, the ED50 in [1] is 105 mg/kg. Also, the selectivity ratio in data set [9] worked out at 2.8. Moreover, the survival in data set [11] is 100%.

As for `CC(C)c1cccc(C(C)C)c1OC(=O)OCCC(=O)[O-].[Na+]`, in [3], the Stability result was “Stable”. In data set [1], the ED50 result was “inactive”.

Consider `CC(C)c1cccc(C(C)C)c1OC(=O)CNCC(=O)O.Cl`, for which the solubility in data set [12] was < 10 mg/mL.

`CC(C)c1cccc(C(C)C)c1OC(=O)COC(=O)CN1CCCCC1.Cl` gave an LD50 in data set [5] of 91.4 mg/kg. Also, in data set [6], the Drug metabolism was 22 mg/kg. Besides, the Time in data set [7] was found to be 3 s. In addition, the ED50 in data set [1] turned out to be 22.3 mg/kg. Also, the selectivity ratio in data set [9] is 4.1. In data set [10], the solubility is given as 85.86 g. Also, the survival in data set [11] stood at 100%.

As to `CC(C)c1cccc(C(C)C)c1OC(=O)OC(CC(=O)[O-])C(=O)[O-].[Na+].[Na+]` (stereo not given), the Stability result in data set [3] and in [4] was “Stable” throughout. For the same compound, the ED50 result in data set [1] is “inactive”.
